Source: ChEMBL document CHEMBL1165943, “Design and synthesis of new anticancer pyrimidines with multiple-kinase inhibitory effect” (Bioorg Med Chem, 2010)

Columns and labels:
A498 = assay: Growth inhibition of human A498 cells after 48 hrs by sulforhodamine B assay; format: functional, cell-based; conditions: A498, 48 h; for CC50: read-out: LC50 (the source's name)
How it was run: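 Five-dose SRB assay. Cells in RPMI 1640 with 5% FBS and 2 mM L-glutamine were seeded at 5,000–40,000 cells/well, with a TCA-fixed time-zero plate (Tz) taken at 24 h. Compound stocks were in DMSO, serially diluted 10-fold or ½-log to five concentrations, and incubated 48 h at 37 °C. Plates were stained with SRB and read at 515 nm. IC₅₀ was taken where [(Ti−Tz)/(C−Tz)]×100 = 50.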

NCI-H460 = assay: Cytotoxicity against human NCI-H460 cells assessed as cell growth at 0.001 uM after 48 hrs by sulforhodamine B assay; format: functional; conditions: NCI-H460, 48 h, read-out: Activity
MDA-MB-435 = assay: Cytotoxicity against human MDA-MB-435 cells assessed as cell growth at 0.001 uM after 48 hrs by sulforhodamine B assay; format: functional; conditions: MDA-MB-435, 48 h, read-out: Activity
IGROV-1 [1] = assay: Cytotoxicity against human IGROV1 cells assessed as cell growth at 0.001 uM after 48 hrs by sulforhodamine B assay; format: functional; conditions: IGROV-1, 48 h, read-out: Activity
TK-10 [2] = assay: Cytotoxicity against human TK10 cells assessed as cell growth at 0.001 uM after 48 hrs by sulforhodamine B assay; format: functional; conditions: TK-10, 48 h, read-out: Activity
HCT-15 = assay: Cytotoxicity against human HCT15 cells assessed as cell growth at 100 nM after 48 hrs by sulforhodamine B assay; format: functional; conditions: HCT-15, 48 h, read-out: Activity
IGROV-1 [3] = assay: Cytotoxicity against human IGROV1 cells assessed as cell growth at 100 nM after 48 hrs by sulforhodamine B assay; format: functional; conditions: IGROV-1, 48 h, read-out: Activity
SK-OV-3 = assay: Cytotoxicity against human SKOV3 cells assessed as cell growth at 100 nM after 48 hrs by sulforhodamine B assay; format: functional; conditions: SK-OV-3, 48 h, read-out: Activity
SNB-19 = assay: Cytotoxicity against human SNB19 cells assessed as cell growth at 10 uM after 48 hrs by sulforhodamine B assay; format: functional; conditions: SNB-19, 48 h, read-out: Activity
LOX IMVI [4] = assay: Cytotoxicity against human LOXIMVI cells assessed as cell growth at 10 uM after 48 hrs by sulforhodamine B assay; format: functional; conditions: read-out: Activity
EKVX = assay: Cytotoxicity against human EKVX cells assessed as cell growth at 0.01 uM after 48 hrs by sulforhodamine B assay; format: functional; conditions: read-out: Activity
NCI-H522 [5] = assay: Cytotoxicity against human NCI-H522 cells assessed as cell growth at 0.01 uM after 48 hrs by sulforhodamine B assay; format: functional; conditions: NCI-H522, 48 h, read-out: Activity
HCT-116 = assay: Cytotoxicity against human HCT116 cells assessed as cell growth at 0.01 uM after 48 hrs by sulforhodamine B assay; format: functional; conditions: HCT-116, 48 h, read-out: Activity
SNB-75 = assay: Cytotoxicity against human SNB75 cells assessed as cell growth at 0.01 uM after 48 hrs by sulforhodamine B assay; format: functional; conditions: SNB-75, 48 h, read-out: Activity
UACC-257 = assay: Cytotoxicity against human UACC257 cells assessed as cell growth at 10 uM after 48 hrs by sulforhodamine B assay; format: functional; conditions: UACC-257, 48 h, read-out: Activity
NCI/ADR-RES = assay: Cytotoxicity against human NCI/ADR-RES cells assessed as cell growth at 10 uM after 48 hrs by sulforhodamine B assay; format: functional; conditions: read-out: Activity
MDA-MB-231 = assay: Cytotoxicity against human MDA-MB-231 cells assessed as cell growth at 10 uM after 48 hrs by sulforhodamine B assay; format: functional; conditions: MDA-MB-231, 48 h, read-out: Activity
MOLT-4 = assay: Cytotoxicity against human MOLT4 cells assessed as cell growth at 1 uM after 48 hrs by sulforhodamine B assay; format: functional; conditions: MOLT-4, 48 h, read-out: Activity
COLO 205 [6] = assay: Cytotoxicity against human COLO205 cells assessed as cell growth at 1 uM after 48 hrs by sulforhodamine B assay; format: functional; conditions: COLO 205, 48 h, read-out: Activity
How it was run: (§1)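 Cells grown in RPMI 1640 with 5% FBS and 2 mM L-glutamine, seeded at 5,000–40,000 cells/well by doubling time. Time-zero plates TCA-fixed after 24 h. Five concentrations (10-fold or half-log dilutions from DMSO stock) added; 48 h at 37 °C, 5% CO2. Cold TCA fixation (final 10%, 60 min, 4 °C), 0.4% SRB stain, dye solubilized in 10 mM trizma base, A515.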

UACC-62 = assay: Cytotoxicity against human UACC62 cells assessed as cell growth at 0.01 uM after 48 hrs by sulforhodamine B assay; format: functional; conditions: UACC-62, 48 h, read-out: Activity
OVCAR-8 = assay: Cytotoxicity against human OVCAR8 cells assessed as cell growth at 0.01 uM after 48 hrs by sulforhodamine B assay; format: functional; conditions: OVCAR-8, 48 h, read-out: Activity
LOX IMVI [7] = assay: Cytotoxicity against human LOXIMVI cells assessed as cell growth at 1 uM after 48 hrs by sulforhodamine B assay; format: functional; conditions: read-out: Activity
OVCAR-4 = assay: Cytotoxicity against human OVCAR4 cells assessed as cell growth at 1 uM after 48 hrs by sulforhodamine B assay; format: functional; conditions: OVCAR-4, 48 h, read-out: Activity
SN12C = assay: Cytotoxicity against human SN12C cells assessed as cell growth at 1 uM after 48 hrs by sulforhodamine B assay; format: functional; conditions: read-out: Activity
TK-10 [8] = assay: Cytotoxicity against human TK10 cells assessed as cell growth at 1 uM after 48 hrs by sulforhodamine B assay; format: functional; conditions: TK-10, 48 h, read-out: Activity
NCI-H322M = assay: Cytotoxicity against human NCI-H322M cells assessed as cell growth at 10 uM after 48 hrs by sulforhodamine B assay; format: functional; conditions: read-out: Activity
NCI-H522 [9] = assay: Cytotoxicity against human NCI-H522 cells assessed as cell growth at 10 uM after 48 hrs by sulforhodamine B assay; format: functional; conditions: NCI-H522, 48 h, read-out: Activity
COLO 205 [10] = assay: Cytotoxicity against human COLO205 cells assessed as cell growth at 10 uM after 48 hrs by sulforhodamine B assay; format: functional; conditions: COLO 205, 48 h, read-out: Activity; how it was run: as §1
SF-268 = assay: Growth inhibition of human SF268 cells after 48 hrs by sulforhodamine B assay; format: functional, cell-based; conditions: SF-268, 48 h; for CC50: read-out: LC50 (the source's name)
How it was run: (§2)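 Cells grown in RPMI 1640 with 5% FBS and 2 mM L-glutamine, seeded at 5,000–40,000 cells/well according to doubling time. After 24 h, time-zero plates are TCA-fixed. Five concentrations (10-fold or ½log dilutions, DMSO stocks) are applied for 48 h at 37 °C, 5% CO₂. Cells are TCA-fixed, SRB-stained and read at 515 nm. IC₅₀ is taken from [(Ti−Tz)/(C−Tz)]×100 = 50.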

M14 = assay: Growth inhibition of human M14 cells after 48 hrs by sulforhodamine B assay; format: functional, cell-based; conditions: for CC50: read-out: LC50 (the source's name); how it was run: as §2

| SMILES | GI50 (A498) | IC50 (A498) | TGI (A498) | CC50 (A498) | growth at 0.001 µM (NCI-H460) | growth at 0.001 µM (MDA-MB-435) | growth at 0.001 µM (IGROV-1 [1]) | growth at 0.001 µM (TK-10 [2]) | growth at 0.1 µM (HCT-15) | growth at 0.1 µM (IGROV-1 [3]) | growth at 0.1 µM (SK-OV-3) | growth at 10 µM (SNB-19) | growth at 10 µM (LOX IMVI [4]) | growth at 0.01 µM (EKVX) | growth at 0.01 µM (NCI-H522 [5]) | growth at 0.01 µM (HCT-116) | growth at 0.01 µM (SNB-75) | growth at 10 µM (UACC-257) | growth at 10 µM (NCI/ADR-RES) | growth at 10 µM (MDA-MB-231) | further results |
| --- | --- | --- | --- | --- | --- | --- | --- | --- | --- | --- | --- | --- | --- | --- | --- | --- | --- | --- | --- | --- | --- |
| CC(=O)c1ccccc1-c1ccc(-c2ccnc(NC(=O)Nc3cc(N4CCOCC4)cc(C(F)(F)F)c3)n2)cn1 | 13 µM | > 100 µM | > 100 µM | > 100 µM | 109% | 98% | 98% | 103% | 92% | 87% | 118% | 26% | 93% | 94% | 103% | 95% | 100% | 92% | 69% | 56% | growth at 1 µM (MOLT-4): 86%; growth at 1 µM (COLO 205 [6]): 106%; growth at 0.01 µM (UACC-62): 94%; growth at 0.01 µM (OVCAR-8): 93%; growth at 1 µM (LOX IMVI [7]): 54%; growth at 1 µM (OVCAR-4): 48%; growth at 1 µM (SN12C): 64%; growth at 1 µM (TK-10 [8]): 32%; growth at 10 µM (NCI-H322M): 80%; growth at 10 µM (NCI-H522 [9]): 40%; growth at 10 µM (COLO 205 [10]): 115%; GI50 (SF-268): > 100 µM; IC50 (SF-268): 40.2 µM; TGI (SF-268): > 100 µM; CC50 (SF-268): > 100 µM; TGI (M14; Homo sapiens, M14, 48 h): > 100 µM; CC50 (M14; Homo sapiens, M14, 48 h): > 100 µM; IC50 (M14; m14): Not Active |
| CC(=O)Nc1cccc(-c2ccc(-c3ccnc(NC(=O)Nc4cc(C(F)(F)F)cc(C(F)(F)F)c4)n3)cn2)c1.Cl | 6.13 µM | 6.13 µM | 22.2 µM | 59.2 µM | 95% | 97% | 95% | 103% | 90% | 89% | 94% | -88% | 4% | 79% | 77% | 85% | 71% | -89% | 8% | -71% | growth at 1 µM (MOLT-4): 4%; growth at 1 µM (COLO 205 [6]): 52%; growth at 0.01 µM (UACC-62): 92%; growth at 0.01 µM (OVCAR-8): 96%; growth at 1 µM (LOX IMVI [7]): -40%; growth at 1 µM (OVCAR-4): 4%; growth at 1 µM (SN12C): 49%; growth at 1 µM (TK-10 [8]): 80%; growth at 10 µM (NCI-H322M): -62%; growth at 10 µM (NCI-H522 [9]): -73%; growth at 10 µM (COLO 205 [10]): 3%; GI50 (SF-268): 4.92 µM; IC50 (SF-268): 4.92 µM; TGI (SF-268): 23.9 µM; CC50 (SF-268): 98.7 µM; GI50 (M14; Homo sapiens, M14, 48 h): 1.83 µM; TGI (M14; Homo sapiens, M14, 48 h): 3.76 µM; IC50 (M14; Homo sapiens, M14, 48 h, read-out: IC50): 1.83 µM; CC50 (M14; Homo sapiens, M14, 48 h): 7.74 µM |
